Tests used:
[1] = test system: Abutilon theophrasti; test: Post-emergence herbicidal activity against Abutilon theophrasti (velvetleaf) assessed as growth inhibition at emulsified concentrate of 75 g/ai ha after 15 days by greenhouse test; assay type: functional
[2] = test system: Brassica juncea; test: Post-emergence herbicidal activity against Brassica juncea assessed as growth inhibition at emulsified concentrate of 37.5 g/ai ha after 15 days by greenhouse test; assay type: functional
Method in brief: (§1)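 Compounds were made up as 100 g/L emulsifiable concentrates in DMF with Tween-80, then diluted in water. About 20 seeds were sown 1-3 cm deep in pots and grown in a greenhouse at 15-30 °C and 50% relative humidity. Sprays were applied postemergence at the two-leaf stage. Untreated and DMF + Tween-80 solvent controls were included. Injury was scored visually 15 days after treatment, with three replicates per treatment.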

[3] = test system: Amaranthus retroflexus; test: Post-emergence herbicidal activity against Amaranthus retroflexus assessed as growth inhibition at emulsified concentrate of 37.5 g/ai ha after 15 days by greenhouse test; assay type: functional; method in brief: as §1
[4] = test system: Cyperus iria; test: Post-emergence herbicidal activity against Cyperus iria assessed as growth inhibition at emulsified concentrate of 37.5 g/ai ha after 15 days by greenhouse test; assay type: functional
[5] = test system: Brassica juncea; test: Post-emergence herbicidal activity against Brassica juncea assessed as growth inhibition at emulsified concentrate of 150 g/ai ha after 15 days by greenhouse test; assay type: functional
Method in brief: (§2)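 About 20 seeds sown 1–3 cm deep, grown at 15–30 °C and 50% RH. Dicot seedlings sprayed postemergence at the two-leaf stage with a 100 g/L emulsifiable concentrate (DMF/Tween-80) diluted in water, 150 g ai/ha. Untreated and solvent controls included. Visual rating at 15 days, three replicates.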

[6] = test system: Echinochloa crus-galli; test: Post-emergence herbicidal activity against Echinochloa crus-galli (barnyard grass) assessed as growth inhibition at emulsified concentrate of 150 g/ai ha after 15 days by greenhouse test; assay type: functional
Method in brief: (§3)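 About 20 seeds sown 1–3 cm deep, grown at 15–30 °C and 50% RH. Monocot seedlings sprayed postemergence at the one-leaf stage with a 100 g/L emulsifiable concentrate (DMF/Tween-80) diluted in water, 150 g ai/ha. Untreated and solvent controls included. Visual rating at 15 days, three replicates.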

[7] = test system: Poa annua; test: Post-emergence herbicidal activity against Poa annua assessed as growth inhibition at emulsified concentrate of 150 g/ai ha after 15 days by greenhouse test; assay type: functional; method in brief: as §3
[8] = test system: Rumex acetosa; test: Post-emergence herbicidal activity against Rumex acetosa assessed as growth inhibition at emulsified concentrate of 37.5 g/ai ha after 15 days by greenhouse test; assay type: functional
[9] = test system: Cyperus iria; test: Post-emergence herbicidal activity against Cyperus iria assessed as growth inhibition at emulsified concentrate of 75 g/ai ha after 15 days by greenhouse test; assay type: functional
[10] = test system: Rumex acetosa; test: Post-emergence herbicidal activity against Rumex acetosa assessed as growth inhibition at emulsified concentrate of 75 g/ai ha after 15 days by greenhouse test; assay type: functional
[11] = test system: Rumex acetosa; test: Post-emergence herbicidal activity against Rumex acetosa assessed as growth inhibition at emulsified concentrate of 150 g/ai ha after 15 days by greenhouse test; assay type: functional
[12] = test system: Amaranthus retroflexus; test: Post-emergence herbicidal activity against Amaranthus retroflexus assessed as growth inhibition at emulsified concentrate of 150 g/ai ha after 15 days by greenhouse test; assay type: functional; method in brief: as §2
[13] = molecular target: T1, Protoporphyrinogen oxidase (Homo sapiens, UniProt P50336); test: Inhibition of Homo sapiens (human) recombinant protoporphyrinogen oxidase expressed in Escherichia coli JM109 assessed as oxidation of protoporphyrinogen IX substrate by fluorescence assay
T1 sequence (P50336 whole entry): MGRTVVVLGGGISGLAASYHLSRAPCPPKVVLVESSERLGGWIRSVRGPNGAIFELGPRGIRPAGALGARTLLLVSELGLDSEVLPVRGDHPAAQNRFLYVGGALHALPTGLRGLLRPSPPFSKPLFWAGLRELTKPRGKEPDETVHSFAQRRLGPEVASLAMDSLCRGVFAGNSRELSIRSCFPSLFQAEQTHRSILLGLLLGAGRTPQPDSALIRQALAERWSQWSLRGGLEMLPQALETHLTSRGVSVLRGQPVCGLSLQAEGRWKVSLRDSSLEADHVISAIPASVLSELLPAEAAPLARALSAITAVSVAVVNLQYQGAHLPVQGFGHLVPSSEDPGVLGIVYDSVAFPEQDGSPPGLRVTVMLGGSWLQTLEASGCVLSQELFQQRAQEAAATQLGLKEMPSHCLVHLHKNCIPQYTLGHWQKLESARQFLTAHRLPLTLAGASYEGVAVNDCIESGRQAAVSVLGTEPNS

[14] = test system: Abutilon theophrasti; test: Post-emergence herbicidal activity against Abutilon theophrasti (velvetleaf) assessed as growth inhibition at emulsified concentrate of 150 g/ai ha after 15 days by greenhouse test; assay type: functional
[15] = test system: Amaranthus retroflexus; test: Post-emergence herbicidal activity against Amaranthus retroflexus assessed as growth inhibition at emulsified concentrate of 75 g/ai ha after 15 days by greenhouse test; assay type: functional; method in brief: as §1
[16] = test system: Polygonum humifusum; test: Post-emergence herbicidal activity against Polygonum humifusum assessed as growth inhibition at emulsified concentrate of 37.5 g/ai ha after 15 days by greenhouse test; assay type: functional
[17] = test system: Polygonum humifusum; test: Post-emergence herbicidal activity against Polygonum humifusum assessed as growth inhibition at emulsified concentrate of 75 g/ai ha after 15 days by greenhouse test; assay type: functional
[18] = test system: Eclipta prostrata; test: Post-emergence herbicidal activity against Eclipta prostrata assessed as growth inhibition at emulsified concentrate of 37.5 g/ai ha after 15 days by greenhouse test; assay type: functional; method in brief: as §1
[19] = test system: Cyperus iria; test: Post-emergence herbicidal activity against Cyperus iria assessed as growth inhibition at emulsified concentrate of 150 g/ai ha after 15 days by greenhouse test; assay type: functional
[20] = test system: Polygonum humifusum; test: Post-emergence herbicidal activity against Polygonum humifusum assessed as growth inhibition at emulsified concentrate of 150 g/ai ha after 15 days by greenhouse test; assay type: functional
[21] = test system: Brassica juncea; test: Post-emergence herbicidal activity against Brassica juncea assessed as growth inhibition at emulsified concentrate of 75 g/ai ha after 15 days by greenhouse test; assay type: functional; method in brief: as §1
[22] = test system: Abutilon theophrasti; test: Post-emergence herbicidal activity against Abutilon theophrasti (velvetleaf) assessed as growth inhibition at emulsified concentrate of 37.5 g/ai ha after 15 days by greenhouse test; assay type: functional
[23] = test system: Digitaria sanguinalis; test: Post-emergence herbicidal activity against Digitaria sanguinalis (hairy crabgrass) assessed as growth inhibition at emulsified concentrate of 150 g/ai ha after 15 days by greenhouse test; assay type: functional; method in brief: as §3
[24] = test system: Eclipta prostrata; test: Post-emergence herbicidal activity against Eclipta prostrata assessed as growth inhibition at emulsified concentrate of 150 g/ai ha after 15 days by greenhouse test; assay type: functional; method in brief: as §2
[25] = test system: Eclipta prostrata; test: Post-emergence herbicidal activity against Eclipta prostrata assessed as growth inhibition at emulsified concentrate of 75 g/ai ha after 15 days by greenhouse test; assay type: functional; method in brief: as §1

CCCOC(=O)CSc1nc2cc(-n3nc(C(C)(C)C)oc3=O)c(F)cc2s1
inhibition (INH) [1]: 0%
inhibition (INH) [2]: 50%
inhibition (INH) [3]: 0%
inhibition (INH) [4]: 40%
inhibition (INH) [5]: 50%
inhibition (INH) [6]: 0%
inhibition (INH) [7]: 0%
inhibition (INH) [8]: 50%
inhibition (INH) [9]: 40%
inhibition (INH) [10]: 60%
inhibition (INH) [11]: 70%
inhibition (INH) [12]: 100%
Ki [13]: 700 nM
inhibition (INH) [14]: 0%
inhibition (INH) [15]: 60%
inhibition (INH) [16]: 60%
inhibition (INH) [17]: 70%
inhibition (INH) [18]: 0%
inhibition (INH) [19]: 60%
inhibition (INH) [20]: 80%
inhibition (INH) [21]: 50%
inhibition (INH) [22]: 0%
inhibition (INH) [23]: 0%
inhibition (INH) [24]: 90%
inhibition (INH) [25]: 40%

Reference: ChEMBL document CHEMBL3045650, “Design, synthesis, and 3D-QSAR analysis of novel 1,3,4-oxadiazol-2(3H)-ones as protoporphyrinogen oxidase inhibitors” (J Agric Food Chem, 2010)
